# Assay results: ChEMBL document CHEMBL1123740, “Potential anti-AIDS drugs. 2',3'-Dideoxycytidine analogues” (1987)
# Legend:
# [1] = Compound was evaluated for the protective effect against HTLV-III/LAV (HIV) pathogenesis at a concentration of 5(uM); type: functional
# How it was run: (§1)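 ATH8 cells (2×10^5) were polybrene-treated, then exposed to HTLV-IIIB (2000 virus particles/cell) for 45 min. They were resuspended in 2 mL IL-2-containing medium with or without compound and incubated at 37 °C in 5% CO2. Viable cells were counted by trypan blue exclusion on days 5–7. % protection compared infected treated, infected untreated, and uninfected cells.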
# [2] = test system: ATH-8 cell line; experiment: Compound was evaluated for cytotoxicity by HIV cytopathic effect assay performed with ATH8 cells at a concentration of 50(uM); type: functional, Homo sapiens
# How it was run: (§2)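 Uninfected control ATH8 cells (2×10^5) were polybrene-treated and cultured in 2 mL IL-2-containing medium with or without compound at 37 °C in 5% CO2. Viable cells were counted by trypan blue exclusion on a hemocytometer at days 5–7. % cytotoxicity = 100 × [1 − (viable cells with nucleoside ÷ viable cells cultured alone)].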
# [3] = Compound was evaluated for the protective effect against HTLV-III/LAV (HIV) pathogenesis at a concentration of 0.05(uM); type: functional; how it was run: as §1
# [4] = Compound was evaluated for the protective effect against HTLV-III/LAV (HIV) pathogenesis at a concentration of 0.5(uM); type: functional; how it was run: as §1
# [5] = test system: ATH-8 cell line; experiment: Compound was evaluated for cytotoxicity by HIV cytopathic effect assay performed with ATH8 cells at a concentration of 0.05(uM); type: functional, Homo sapiens; how it was run: as §2
# [6] = Compound was evaluated for the protective effect against HTLV-III/LAV (HIV) pathogenesis at a concentration of 50(uM); type: functional; how it was run: as §1
# [7] = test system: ATH-8 cell line; experiment: Compound was evaluated for cytotoxicity by HIV cytopathic effect assay performed with ATH8 cells at a concentration of 5(uM); type: functional, Homo sapiens; how it was run: as §2
# [8] = test system: ATH-8 cell line; experiment: Compound was evaluated for cytotoxicity by HIV cytopathic effect assay performed with ATH8 cells at a concentration of 0.5(uM); type: functional, Homo sapiens; how it was run: as §2
# [9] = test system: ATH-8 cell line; experiment: Compound was evaluated for cytotoxicity by HIV cytopathic effect assay performed with ATH8 cells at a concentration of 200(uM); type: functional, Homo sapiens; how it was run: as §2
# [10] = test system: ATH-8 cell line; experiment: (§3) Compound was evaluated for cytotoxicity by HIV cytopathic effect assay performed with ATH8 cells at a concentration of 10(uM); type: functional, Homo sapiens; how it was run: as §2
# [11] = Compound was evaluated for the protective effect against HTLV-III/LAV (HIV) pathogenesis at a concentration of 200(uM); type: functional; how it was run: as §1
# [12] = Compound was evaluated for the protective effect against HTLV-III/LAV (HIV) pathogenesis at a concentration of 10(uM); type: functional; how it was run: as §1
# [13] = Compound was evaluated for the protective effect against HTLV-III/LAV (HIV) pathogenesis at a concentration of 1(uM); type: functional; how it was run: as §1
# [14] = test system: ATH-8 cell line; experiment: Compound was evaluated for cytotoxicity by HIV cytopathic effect assay performed with ATH8 cells at a concentration of 100(uM); type: functional, Homo sapiens; how it was run: as §2
# [15] = Compound was evaluated for the protective effect against HTLV-III/LAV (HIV) pathogenesis at a concentration of 100(uM); type: functional; how it was run: as §1
# [16] = test system: ATH-8 cell line; experiment: Compound was evaluated for cytotoxicity by HIV cytopathic effect assay performed with ATH8 cells at a concentration of 1(uM); type: functional, Homo sapiens; how it was run: as §2
# [17] = test system: ATH-8 cell line; experiment: Compound was evaluated for cytotoxicity by HIV cytopathic effect assay performed with ATH8 cells at a concentration of 2(uM); type: functional, Homo sapiens; how it was run: as §2
# [18] = Compound was evaluated for the protective effect against HTLV-III/LAV (HIV) pathogenesis at a concentration of 2(uM); type: functional; how it was run: as §1
# [19] = test system: ATH-8 cell line; experiment: Compound was evaluated for cytotoxicity by HIV cytopathic effect assay performed with ATH8 cells at a concentration of 2000(uM); type: functional, Homo sapiens; how it was run: as §2
# [20] = Compound was evaluated for the protective effect against HTLV-III/LAV (HIV) pathogenesis at a concentration of 1000(uM); type: functional; how it was run: as §1
# [21] = test system: ATH-8 cell line; experiment: Compound was evaluated for cytotoxicity by HIV cytopathic effect assay performed with ATH8 cells at a concentration of 500(uM); type: functional, Homo sapiens; how it was run: as §2
# [22] = Compound was evaluated for the protective effect against HTLV-III/LAV (HIV) pathogenesis at a concentration of 2000(uM); type: functional; how it was run: as §1
# [23] = test system: ATH-8 cell line; experiment: Compound was evaluated for cytotoxicity by HIV cytopathic effect assay performed with ATH8 cells at a concentration of 1000(uM); type: functional, Homo sapiens; how it was run: as §2
# [24] = test system: ATH-8 cell line; experiment: as §3; type: functional; how it was run: as §2
# [25] = Compound was evaluated for the protective effect against HTLV-III/LAV (HIV) pathogenesis at a concentration of 500(uM); type: functional; how it was run: as §1
# [26] = test system: ATH-8 cell line; experiment: Compound was evaluated for cytotoxicity by HIV cytopathic effect assay performed with ATH8 cells at a concentration of 30(uM); type: functional, Homo sapiens; how it was run: as §2
# [27] = Compound was evaluated for the protective effect against HTLV-III/LAV (HIV) pathogenesis at a concentration of 30(uM); type: functional; how it was run: as §1
SMILES,Protective effect [1] [%],Cytotoxicity [2] [%],Protective effect [4] [%],Protective effect [6] [%],Cytotoxicity [7] [%],Cytotoxicity [8] [%],Cytotoxicity [9] [%],Cytotoxicity [10] [%],Protective effect [11] [%],Protective effect [12] [%],Protective effect [13] [%],Cytotoxicity [14] [%],Protective effect [15] [%],Cytotoxicity [16] [%],other results
Nc1ccn([C@H]2CC[C@@H](CO)O2)c(=O)n1 [ZALCITABINE],100,30,97,77,0,0,,,,,,,,,Protective effect [3]: 18%; Cytotoxicity [5]: 0%
Cc1cn(C2CCC(COP(=O)([O-])[O-])O2)c(=O)[nH]c1=O.[Na+].[Na+] (stereo unspecified),,9,,18,,,10,9,15,7,,,,,
Nc1ncnc2c1ncn2[C@H]1CC[C@@H](CO)O1,98,0,,100,6,,0,0,100,100,42,0,100,0,
Nc1ncnc2c1ncn2C1CCC(COP(=O)([O-])[O-])O1.[Na+].[Na+] (stereo unspecified),91,4,,83,10,,5,6,100,100,25,0,100,2,
Nc1ncn(C2CCC(CO)O2)c(=O)n1 (stereo unspecified),,62,,38,,,,19,,58,16,,,13,
Nc1nc(=O)n([C@@H]2CC[C@H](CO)O2)cc1F,100,9,100,88,0,0,,,,,,,,,Protective effect [3]: 5%; Cytotoxicity [5]: 5%
N.N.Nc1ccn(C2CCC(COP(=O)(O)O)O2)c(=O)n1 (stereo unspecified),,,13,,,0,,0,,74,,,,,Cytotoxicity [17]: 7%; Protective effect [18]: 9%
Cc1cn([C@H]2C=C[C@@H](CO)O2)c(=O)[nH]c1=O [STAVUDINE],,8,,9,,,6,,77,3,,13,19,,Cytotoxicity [19]: 53%; Protective effect [20]: 46%; Cytotoxicity [21]: 30%; Protective effect [22]: 43%; Cytotoxicity [23]: 40%; Cytotoxicity [24]: 8%; Protective effect [25]: 68%
Nc1nc(=O)n(C2CCC(CO)O2)cc1Br (stereo unspecified),,,,,,,0,14,0,8,6,,,14,Cytotoxicity [26]: 2%; Protective effect [27]: 5%
Cc1cn(C2CCC(CO)O2)c(=O)nc1N (stereo unspecified),,,,,,,,27,,7,,44,3,,Cytotoxicity [17]: 23%; Protective effect [18]: 2%
